Screening data: PubChem BioAssay, several laboratories
NPY-Y2 antag: antagonists of human neuropeptide Y receptor Y2. 140,000 compounds, 0.99% hits. inhibition, % at 2.7 µM. P49146. AID 793. NPY-Y2 expressing cells, antagonist mode; in the data active means inhibition above about 17%;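 further: 0% = vehicle with agonist challenge and 100% = reference antagonist with challenge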
Target sequence (P49146 whole entry, looked up): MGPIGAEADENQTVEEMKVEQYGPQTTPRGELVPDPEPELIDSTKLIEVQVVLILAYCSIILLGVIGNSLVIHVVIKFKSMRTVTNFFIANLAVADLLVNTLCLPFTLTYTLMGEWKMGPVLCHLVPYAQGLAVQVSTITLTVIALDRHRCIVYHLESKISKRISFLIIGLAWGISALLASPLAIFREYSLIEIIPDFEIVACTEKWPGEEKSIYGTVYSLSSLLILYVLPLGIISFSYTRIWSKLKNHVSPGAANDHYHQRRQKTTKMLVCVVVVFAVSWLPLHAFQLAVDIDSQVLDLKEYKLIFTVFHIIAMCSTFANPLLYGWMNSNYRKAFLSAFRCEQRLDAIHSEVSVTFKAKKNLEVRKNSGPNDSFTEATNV
NPY Y1 blocker: NPY-Y1 (human) receptor antagonism; P25929; HEK293-CNG Y1 cells, membrane potential fluorescence; NPY at EC95, then isoproterenol; inhibition, % at 3.6 µM; 200,000 compounds, 1% hits; AID 1040;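 active means inhibition above the campaign mean inhibition of all tested compounds plus 3 SD, cut at about 20% in these data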;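 further: 0% = DMSO wells given NPY plus isoproterenol and 100% = isoproterenol alone without NPY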
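Material: Y1- and CNG-channel-expressing HEK293 cells / Probe or stimulus: NPY 25 nM then isoproterenol 1 µM plus Ro 20-1724 25 µM / Doses: 3.6 µM single dose, DMSO 0.4% / Schedule: compound incubation 1 h at room temperature, readout 45 min post-stimulation / Signal: membrane potential fluorescence / Benchmarks: isoproterenol-only wells as full block versus NPY-plus-isoproterenol wells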
NPY-Y2 PAM-ag: potentiators or agonists of human neuropeptide Y receptor Y2. AID 1359. cells expressing NPY-Y2, potentiator/agonist read-out. activation, % at 3.6 µM. 220,000 compounds, 0.45% hits. P49146; in the data active means activation above about 27%;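 further: cells stimulated with NPY near EC25 plus isoproterenol at EC100; 0% = vehicle plus submaximal agonist and 100% = vehicle plus saturating agonist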
EP2 modulator: modulates human prostaglandin E2 receptor EP2 signaling; EP2-expressing cells, cAMP HTRF FRET, PGE2 co-stimulation; induction, % at 25 µM; AID 940; 260,000 compounds, 0.83% hits; P43116;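 active means compounds whose cAMP rise, as percent of the full-agonist control response, exceeds 60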;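 further: rat C6 glioma line stably carrying human EP2 under a CMV promoter; the protocol text gives 20 µM as final concentration; 100% = response of wells given 1 µM PGE2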
Target sequence (P43116 whole entry, looked up): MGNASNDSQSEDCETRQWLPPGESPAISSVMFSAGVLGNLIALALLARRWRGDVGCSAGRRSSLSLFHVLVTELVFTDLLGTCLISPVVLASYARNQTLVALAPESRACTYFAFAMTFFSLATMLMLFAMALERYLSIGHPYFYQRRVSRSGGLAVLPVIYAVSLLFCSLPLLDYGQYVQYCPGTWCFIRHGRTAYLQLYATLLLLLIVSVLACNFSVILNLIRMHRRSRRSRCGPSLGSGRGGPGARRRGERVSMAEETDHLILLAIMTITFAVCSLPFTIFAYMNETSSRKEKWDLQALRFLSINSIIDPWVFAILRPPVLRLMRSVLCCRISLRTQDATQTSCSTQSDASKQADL
NPY-Y1 PAM-ag: potentiators or agonists of human neuropeptide Y receptor Y1 | P25929 | NPY-Y1 expressing cells, potentiator/agonist activation | activation, % at 3.6 µM | 220,000 compounds, 0.37% hits | AID 1304; in the data active means activation above about 33%, passing the limit was not always enough;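 further: cells stimulated with NPY at EC10 then isoproterenol at EC100; 0% = low agonist plus stimulus and 100% = saturating agonist plus stimulus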
PGE2 EP2 inh: EP2 receptor (human) inhibition | AID 1422 | 260,000 compounds, 0.52% hits | inhibition, % at 25 µM | C6 glioma cells expressing human EP2, cAMP TR-FRET; cells stimulated with saturating PGE2;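 active means percent inhibition above 40 after rounding to a whole number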;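 further: rat C6 glioma host cells with rolipram phosphodiesterase inhibitor present; the protocol text gives 20 µM as final concentration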
EP2 cAMP induct: EP2 receptor cAMP induction, counter-screens negative | shares compounds with EP2 modulator | C6 glioma EP2 cells, cAMP HTRF induction; plus low (about EC15) PGE2 agonist | calls only at 20 µM (by protocol) | 1,300 compounds, 47% hits | AID 1080;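 active means cAMP induction above 50% in the main assay while under 30% in all four parallel counter assays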;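 further: rat C6 glioma cells stably expressing human EP2 receptor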
* = called active by the depositor; i = inactive; · = no result given; + = active, no number; ! = repeats disagree. The list is not random: actives were taken first. Their share in the collection is about 2.8%.

SMILES	NPY-Y2 antag	NPY Y1 blocker	NPY-Y2 PAM-ag	EP2 modulator	NPY-Y1 PAM-ag	PGE2 EP2 inh	EP2 cAMP induct
CCc1ccc2[nH]c(=O)c(CN(Cc3cccnc3)C(=O)c3cccnc3)cc2c1	·	·	·	-7.6	·	13.1	·
Cc1ccc(OCC(=O)Nc2nc3ccc(S(C)(=O)=O)cc3s2)cc1C	·	·	·	-25.0	·	9.0	·
COc1ccc(-c2ccc(=O)n(C[C@H](C)NC(=O)c3cc(C(C)C)no3)n2)cc1	·	·	·	-17.5	·	5.8	·
CCCCOC(=O)n1c(=S)oc2cc(Cl)ccc21	4.4	-3.5	-6.6	71.3*	2.9	12.8	i
CN(Cc1ccccc1)c1nc2c(c(=O)[nH]c(=O)n2C)n1Cc1ccccc1Cl	7.0	6.8	-10.9	76.8*	-3.5	2.6	+
CC12CCC(C(=O)N(CSC(=S)N/N=C\c3ccccc3Cl)C1=O)C2(C)C (configuration not stated)	2.5	4.4	11.0	69.6*	-10.6	22.5	i
CCC1CCc2c(sc3ncnc(N4CCOCC4)c23)C1 (configuration not stated)	0.5	1.4	-0.2	58.0	6.2	13.7	+
CCN(CC)CCn1c(=N)n(CC(O)c2ccc(OC)c(OC)c2)c2ccccc21 (configuration not stated)	·	0.9	10.7	27.5	-1.5	4.9	·
O=c1nc(-c2ccccc2)cc(-c2ccccc2)[nH]1	1.6	1.9	9.5	65.3*	7.4	9.6	i
COc1cccc(NC(=O)c2cc([N+](=O)[O-])ccc2NCc2cccnc2)c1	-2.2	-3.2	-2.1	-12.6	-3.2	5.4	·
Cc1cc2c(cc3c(=O)n(CC(=O)N(Cc4ccncc4)C4CC4)nc(C)n32)o1	·	·	·	-12.5	·	6.5	·
CC(C)c1ccc(/C=N/Nc2cc(N3CCOCC3)nc(N3CCOCC3)n2)cc1	1.8	4.0	3.8	95.8*	-18.2	8.9	+
Cc1oc(-c2cccc(Cl)c2)nc1CN1CCCC(C(=O)NCCCN2CCOCC2)C1 (configuration not stated)	7.0	8.1	-30.9	20.8	-20.0	·	·
OC1(c2ccc(Cl)cc2)CN(c2ccccc2)C2=[N+]1CCS2 (configuration not stated)	·	13.8	-4.0	67.8*	-11.0	4.4	+
Nc1cccc(OCc2nc(N)nc(N)c2-c2ccc(Cl)cc2)c1	·	·	·	55.9	·	7.8	i
CCOc1ccc(NC(=O)N2CCC(NC(=O)C3CCCCC3)CC2)cc1	·	·	·	-17.1	·	3.5	·
CC(C)n1nccc1C(=O)NCc1noc(-c2ccccc2)n1	·	·	·	-38.6	·	8.7	·
COc1cc(C2Nc3ccc(C)cc3-c3cc(C)nn32)ccc1O (configuration not stated)	·	·	·	-3.8	·	7.8	·
N#Cc1ccccc1N=C1CCCN1Cc1ccccc1	2.1	-3.4	8.2	33.1	10.5	12.1	·
CC1CCN(c2nc(-c3ccncc3)nc3ccccc23)CC1	29.5*	31.0*	-41.2	79.1*	-57.6	12.3	i
COc1cc(S(=O)(=O)N(Cc2cccnc2)Cc2ccco2)ccc1-n1cnnn1	0.6	-2.8	-3.2	78.8*!	6.1	10.4	i
Cc1nc(NCCCn2ccnc2)c2ccccc2n1	2.0	-0.2	0.7	-7.7	12.7	9.9	·
CC(=O)N1N=C2/C(=C/c3ccccc3)CCCC2C1c1ccccc1 (configuration not stated)	·	11.2	2.2	69.6*	11.0	7.6	i
C=CCSc1nc2ccccc2n1S(=O)(=O)c1ccc(C)cc1	3.1	-7.4	1.4	66.6*	-23.4	11.0	+
CC1C(c2ccccc2)N(C)C(c2ccccc2)C(C)C1(O)C#Cc1ccccc1 (configuration not stated)	18.2*	13.5	-11.7	65.7*	-34.5	17.9	+
SMILES	NPY-Y2 antag	NPY Y1 blocker	NPY-Y2 PAM-ag	EP2 modulator	NPY-Y1 PAM-ag	PGE2 EP2 inh	EP2 cAMP induct
Cc1cc(SCC(=O)NCCC2=CCCCC2)nc2ccccc12	7.5	15.7	-15.3	70.4*	-8.5	5.4	i
Nn1cnc2c(c1=O)C1(CCCCC1)Cc1ccccc1-2	0.6	4.0	-14.6	73.2*	-6.6	2.1	i
CC(CC(=O)O)(CC(=O)O)C(=O)O	·	·	·	51.0	·	7.0	i
Cc1cc(C)c(N=C2CCCN2Cc2ccccc2)c(C#N)c1	11.9	5.8	11.0	77.9*	4.8	7.9	+
O=C(Cn1c2c(c3ccccc31)CCC2)NCCCc1ccccn1	·	·	·	-87.9	·	10.3	·
CCn1c(SCC(=O)Nc2cccc(OC)c2)nnc1C(C)C	·	·	·	-45.1	·	9.4	·
COc1ccc(C(=O)c2cnc3ccccc3c2-c2ccccc2)cc1	4.7	5.0	-9.7	92.5*	-21.0	7.0	+
O=C(OCc1ccc(Cl)cc1)c1ccccc1C(=O)c1ccccc1	5.5	0.3	1.3	70.1*	-17.8	2.5	+
O=C(/C(=C/O)N=Nc1ccccc1Cl)c1ccccc1	·	-4.0	5.6	69.5*	4.7	5.3	+
Cc1nn(C)cc1S(=O)(=O)N1CCN(C(c2ccccc2)c2ccccc2)CC1	·	·	·	21.2	·	5.2	·
CCN(CC)C(=O)Cn1cc(C(=O)C(=O)NCc2ccco2)c2ccccc21	·	2.4	1.5	67.3*	2.5	1.8	i
Cc1ccnc(NS(=O)(=O)c2cccs2)c1	3.6	-0.5	9.5	82.8*	-42.1	8.5	i
COc1ccc(C(=O)N2N=C(c3ccccc3)CC2(O)C(F)(F)F)cc1 (configuration not stated)	·	2.0	-5.2	83.0*	-16.1	10.5	+
COCCNC(=O)C(c1ccc(F)cc1)N(CC1CCCO1)C(=O)CCC(=O)Nc1ccccn1 (configuration not stated)	0.4	-9.0	21.5	72.1*	-8.5	10.4	i
O=C(Cc1ccc(F)cc1)Nc1ccccc1Sc1ccccc1	4.4	-1.8	3.5	82.7*	11.0	1.8	+
COC(=O)CC1C(C)(C)C(OC(C)=O)[C@@H]2[C@@H](OC(C)=O)[C@]34O[C@@]2(O)[C@]1(C)C3CC[C@]1(C)C4=CC(=O)O[C@H]1c1ccoc1 (some centres not stated)	·	·	·	53.2	·	9.2	i
CCN(CC)CCn1c(=S)[nH]c2ccccc2c1=O	1.3	4.5	14.3	-0.1	4.7	4.3	·
C=CCOc1ccccc1CNc1ccccc1C	0.6	4.0	13.5	80.9*	17.2	6.9	+
CC(C)Sc1cc(N2CCOCC2)nc(-c2ccc(Cl)cc2)n1	3.4	0.2	-13.1	82.2*	-14.3	10.2	i
COc1ccc(C2(O)CN(c3ccccc3)C3=[N+]2CCS3)cc1OC (configuration not stated)	·	0.8	12.8	17.1	0.9	8.8	·
COc1ccc(OCC(O)CN2CCN(c3ccccc3)CC2)cc1 (configuration not stated)	·	8.3	-9.7	-7.9	-7.0	4.2	·
CC(=O)Nc1c(C(=O)O)[nH]c2ccc(C)cc12	·	·	·	-23.3	·	6.3	·
